# According to ChEMBL document CHEMBL1142708, “Synthesis, characterization, and comparative in vitro cytotoxicity studies of platinum(II), palladium(II), and gold(III) methylsarcosinedithiocarbamate complexes” (J Med Chem, 2005):
# Tests used:
# HL-60 = test: Concentration of the compound required to inhibit cell growth by 50% towards human HL60 tumor cell lines by the trypan blue dye exclusion test after 72 h; format: functional, cell-based
# Summary of the method: (§1)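 Cells were seeded in IMDM with 10% heat-inactivated FCS, penicillin/streptomycin and L-glutamine at 37 °C under 5% CO2, at 5.0 × 10^4 cells·mL-1 for HeLa and 2.0 × 10^5 cells·mL-1 for HL60. Compounds were taken from DMSO stocks into IMDM (final DMSO 0.1%). After 72 h, cells were stained for 2 min with 0.25% trypan blue plus 5% FCS, and viable cells were counted by phase-contrast microscopy. IC50 was taken as 50% growth inhibition versus control.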
# HeLa = test: Concentration of the compound required to inhibit cell growth by 50% towards human HeLa tumor cell lines by the trypan blue dye exclusion test after 72 h; format: functional, cell-based; summary of the method: as §1
Substance,IC50 (HL-60) [µM],IC50 (HeLa) [µM]
CISPLATIN,1.7,1.2
[Pd(MSDT)Cl]n,3.8,6
[Pt(MSDT)Br]n,> 15,> 15
[Pt(MSDTM)Br2],> 15,> 15

# Continued, values first:
IC50 (HL-60) [µM],IC50 (HeLa) [µM],Substance
0.8,1.8,[Au(MSDT)Br2]
0.9,1.7,[Au(MSDT)Cl2]
3.7,5,[Pd(MSDT)Br]n
> 15,> 15,[Pd(MSDTM)Br2]
> 15,> 15,[Pt(MSDT)Cl]n
